# In ChEMBL document CHEMBL1649137, “Genetic analysis of factors affecting susceptibility of Bacillus subtilis to daptomycin” (2009):
# Key:
# Bacillus subtilis [1] = assay: Decrease in yvzA gene expression in Bacillus subtilis W168 by microarray analysis; type: functional
# In short: (§1)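 W168 grown in Ca2+-supplemented Mueller-Hinton broth at 37°C to OD600 0.4, split, and one half exposed to 1 μg/ml daptomycin for 20 min. Total RNA from three biological replicates; cDNA labeled with Alexa Fluor 555/647 and co-hybridized at 42°C for 16–18 h. Genes with summed intensity <20 or SD > mean were dropped. Fold change is treated/untreated signal, from ≥6 spot measurements.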
# Bacillus subtilis [2] = assay: Antibacterial activity against Bacillus subtilis CU1065 mutant with mprF gene overexpression by liquid growth inhibition assay; type: functional
# In short: (§2)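 Daptomycin MIC by liquid growth inhibition. Overnight cultures diluted 1:100, grown to mid-log, rediluted to 5 × 10^5 CFU/ml in Mueller-Hinton broth with 50 mg/liter Ca2+. At least 10 concentrations near the predicted MIC, plus a no-drug control, added at start; 200 μl. OD600 read every 20 min for 24 h at 37°C with shaking. Inhibition: 24 h OD600 <0.05. MIC is the mode of at least triplicates.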
# Bacillus subtilis [3] = assay: Antibacterial activity against mprF and ugtP gene-deficient Bacillus subtilis CU1065 mutant by liquid growth inhibition assay; type: functional; in short: as §2
# Bacillus subtilis [4] = assay: Antibacterial activity against Bacillus subtilis W168 mutant by liquid growth inhibition assay; type: functional; in short: as §2
# Bacillus subtilis [5] = assay: Induction of yqjL gene expression in Bacillus subtilis W168 by microarray analysis; type: functional; in short: as §1
# Bacillus subtilis [6] = assay: Decrease in yvcB gene expression in Bacillus subtilis W168 by microarray analysis; type: functional; in short: as §1
# Bacillus subtilis [7] = assay: Antibacterial activity against sigXW gene-deficient Bacillus subtilis CU1065 double mutant by liquid growth inhibition assay; type: functional; in short: as §2
# Bacillus subtilis [8] = assay: Decrease in rpmB gene expression in Bacillus subtilis W168 by microarray analysis; type: functional; in short: as §1
# Bacillus subtilis [9] = assay: Decrease in fabHA gene expression in Bacillus subtilis W168 by microarray analysis; type: functional; in short: as §1
# Bacillus subtilis [10] = assay: Decrease in ywfB gene expression in Bacillus subtilis W168 by microarray analysis; type: functional; in short: as §1
# Bacillus subtilis [11] = assay: Antibacterial activity against sigM gene-deficient Bacillus subtilis CU1065 mutant by liquid growth inhibition assay; type: functional; in short: as §2
# Bacillus subtilis [12] = assay: Decrease in yknU gene expression in Bacillus subtilis W168 by microarray analysis; type: functional; in short: as §1
# Bacillus subtilis [13] = assay: Induction of yocH gene expression in Bacillus subtilis W168 by microarray analysis; type: functional; in short: as §1
# Bacillus subtilis [14] = assay: Antibacterial activity against liaH gene-deficient Bacillus subtilis CU1065 mutant by liquid growth inhibition assay
# Bacillus subtilis [15] = assay: Decrease in yxeM gene expression in Bacillus subtilis W168 by microarray analysis; type: functional; in short: as §1
# Bacillus subtilis [16] = assay: Decrease in ypeB gene expression in Bacillus subtilis W168 by microarray analysis; type: functional; in short: as §1
# Bacillus subtilis [17] = assay: Induction of liaR gene expression in Bacillus subtilis W168 by microarray analysis; type: functional; in short: as §1
# Bacillus subtilis [18] = assay: Antibacterial activity against liaH and pspA gene-deficient Bacillus subtilis CU1065 mutant by liquid growth inhibition assay; type: functional; in short: as §2
# Bacillus subtilis [19] = assay: Antibacterial activity against pssA gene-deficient Bacillus subtilis CU1065 mutant by liquid growth inhibition assay; type: functional; in short: as §2
# Bacillus subtilis [20] = assay: Decrease in yxeQ gene expression in Bacillus subtilis W168 by microarray analysis; type: functional; in short: as §1
# Bacillus subtilis [21] = assay: Decrease in fabHB gene expression in Bacillus subtilis W168 by microarray analysis; type: functional; in short: as §1
# Bacillus subtilis [22] = assay: Antibacterial activity against sigXM gene-deficient Bacillus subtilis CU1065 double mutant by liquid growth inhibition assay; type: functional; in short: as §2
# Bacillus subtilis [23] = assay: Induction of rodA gene expression in Bacillus subtilis W168 by microarray analysis; type: functional; in short: as §1
# Bacillus subtilis [24] = assay: Induction of liaG gene expression in Bacillus subtilis W168 by microarray analysis; type: functional; in short: as §1
# Bacillus subtilis [25] = assay: Decrease in ydgK gene expression in Bacillus subtilis W168 by microarray analysis; type: functional; in short: as §1
# Bacillus subtilis [26] = assay: Antibacterial activity against sigMWX and liaIH gene-deficient Bacillus subtilis CU1065 mutant by liquid growth inhibition assay; type: functional; in short: as §2
# Bacillus subtilis [27] = assay: Induction of ypbG gene expression in Bacillus subtilis W168 by microarray analysis; type: functional; in short: as §1
# Bacillus subtilis [28] = assay: Induction of sigM gene expression in Bacillus subtilis W168 by microarray analysis; type: functional; in short: as §1
# Bacillus subtilis [29] = assay: Decrease in ywdD gene expression in Bacillus subtilis W168 by microarray analysis; type: functional; in short: as §1
# Bacillus subtilis [30] = assay: Antibacterial activity against wild-type Bacillus subtilis; type: functional; in short: as §2
# Bacillus subtilis [31] = assay: Antibacterial activity against des gene-deficient Bacillus subtilis W168 mutant with alteration in membrane composition at 25 degC by liquid growth inhibition assay; type: functional
# In short: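 Mid-log cells diluted to 5 × 10^5 CFU/ml in Mueller-Hinton broth with 50 mg/liter Ca2+. At least 10 concentrations near the predicted MIC, plus an untreated control, present from the start. Growth followed by OD600. Inhibition: final 24 h OD600 <0.05. MIC is the mode of at least triplicates.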
# Bacillus subtilis [32] = assay: Induction of liaF gene expression in Bacillus subtilis W168 by microarray analysis; type: functional; in short: as §1
# Bacillus subtilis [33] = assay: Induction of yxjI gene expression in Bacillus subtilis W168 by microarray analysis; type: functional
# In short: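 W168 cultures in Mueller-Hinton broth with 50 mg/liter Ca2+, 37°C with shaking, grown to mid-log phase (OD600 0.4) from a 1:1,000 overnight dilution. Split: one half given 1 μg/ml daptomycin for 20 min, the other left untreated. Total RNA from three biological replicates; cDNA labeled with Alexa Fluor 555 or 647 and hybridized 16 to 18 h at 42°C. Induction = treated/untreated signal intensity, duplicate spots on three arrays.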
# Bacillus subtilis [34] = assay: Antibacterial activity against Bacillus subtilis CU1066 with depletion in pgsA gene by liquid growth inhibition assay; type: functional; details: CU1065, in the assay text read “CU1065” for “CU1066”
# In short: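 Liquid growth inhibition in Mueller-Hinton broth with 50 mg/liter Ca2+. Overnight cultures diluted 1:100, grown to mid-log, rediluted to 5 × 10^5 CFU/ml, then given at least 10 daptomycin concentrations near the predicted MIC plus a drug-free control. OD600 read every 20 min for 24 h at 37°C with shaking. MIC is the mode of at least triplicates of the lowest concentration giving final OD600 <0.05.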
# Bacillus subtilis [35] = assay: Antibacterial activity against liaF gene-deficient Bacillus subtilis W168 mutant by liquid growth inhibition assay; type: functional; in short: as §2
# Bacillus subtilis [36] = assay: Antibacterial activity against yhcYZ gene-deficient Bacillus subtilis CU1065 mutant by liquid growth inhibition assay; type: functional; in short: as §2
# Bacillus subtilis [37] = assay: Antibacterial activity against ugtP gene-deficient Bacillus subtilis CU1065 mutant by liquid growth inhibition assay; type: functional; in short: as §2
# Bacillus subtilis [38] = assay: Induction of liaH gene expression in Bacillus subtilis W168 by microarray analysis; type: functional; in short: as §1
# Bacillus subtilis [39] = assay: Antibacterial activity against liaGFSR gene-deficient Bacillus subtilis W168 mutant by liquid growth inhibition assay; type: functional; in short: as §2
# Bacillus subtilis [40] = assay: Antibacterial activity against liaIH gene-deficient Bacillus subtilis W168 mutant by liquid growth inhibition assay; type: functional; in short: as §2
# Bacillus subtilis [41] = assay: Antibacterial activity against liaIH, mprF and pspA gene-deficient Bacillus subtilis CU1065 mutant by liquid growth inhibition assay; type: functional; in short: as §2
# Bacillus subtilis [42] = assay: Antibacterial activity against sigW and pspA gene-deficient Bacillus subtilis CU1065 mutant by liquid growth inhibition assay; type: functional; in short: as §2
# Bacillus subtilis [43] = assay: Antibacterial activity against des gene-deficient Bacillus subtilis W168 mutant by liquid growth inhibition assay; type: functional; in short: as §2
# Bacillus subtilis [44] = assay: Antibacterial activity against sigMWX gene-deficient Bacillus subtilis CU1065 triple mutant by liquid growth inhibition assay; type: functional; in short: as §2
# Bacillus subtilis [45] = assay: Induction of murB gene expression in Bacillus subtilis W168 by microarray analysis; type: functional; in short: as §1
# Bacillus subtilis [46] = assay: Antibacterial activity against liaIHGFSR gene-deficient Bacillus subtilis W168 mutant by liquid growth inhibition assay; type: functional; in short: as §2
# Bacillus subtilis [47] = assay: Induction of sdpI gene expression in Bacillus subtilis W168 by microarray analysis; type: functional; in short: as §1
# Bacillus subtilis [48] = assay: Decrease in rpsT gene expression in Bacillus subtilis W168 by microarray analysis; type: functional; in short: as §1
# Bacillus subtilis [49] = assay: Induction of liaI gene expression in Bacillus subtilis W168 by microarray analysis; type: functional; in short: as §1
compound,measurement,setting,value
CCCCCCCCCC(=O)N[C@@H](Cc1c[nH]c2ccccc12)C(=O)N[C@H](CC(N)=O)C(=O)N[C@@H](CC(=O)O)C(=O)N[C@@H]1C(=O)NCC(=O)N[C@@H](CCCN)C(=O)N[C@@H](CC(=O)O)C(=O)N[C@H](C)C(=O)N[C@@H](CC(=O)O)C(=O)NCC(=O)N[C@H](CO)C(=O)N[C@@H]([C@H](C)CC(=O)O)C(=O)N[C@@H](CC(=O)c2ccccc2N)C(=O)O[C@@H]1C,fold change (FC),Bacillus subtilis [1],10
same,MIC,Bacillus subtilis [2],1.3 µg/mL
same,MIC,Bacillus subtilis [3],0.6 µg/mL
same,MIC,Bacillus subtilis [4],1 µg/mL
same,fold change (FC),Bacillus subtilis [5],7.8
same,fold change (FC),Bacillus subtilis [6],27
same,MIC,Bacillus subtilis [7],0.9 µg/mL
same,fold change (FC),Bacillus subtilis [8],0.5
same,fold change (FC),Bacillus subtilis [9],2.3
same,fold change (FC),Bacillus subtilis [10],7.9
same,MIC,Bacillus subtilis [11],0.8 µg/mL
same,fold change (FC),Bacillus subtilis [12],7.8
same,fold change (FC),Bacillus subtilis [13],0.5
same,MIC,Bacillus subtilis [14],0.4 µg/mL
same,fold change (FC),Bacillus subtilis [15],0.4
same,fold change (FC),Bacillus subtilis [16],3.1
same,fold change (FC),Bacillus subtilis [17],75
same,MIC,Bacillus subtilis [18],0.2 µg/mL
same,MIC,Bacillus subtilis [19],1 µg/mL
same,fold change (FC),Bacillus subtilis [20],0.5
same,fold change (FC),Bacillus subtilis [21],2.8
same,MIC,Bacillus subtilis [22],0.6 µg/mL
same,fold change (FC),Bacillus subtilis [23],2.7
same,fold change (FC),Bacillus subtilis [24],283
same,fold change (FC),Bacillus subtilis [25],0.5
same,MIC,Bacillus subtilis [26],0.2 µg/mL
same,fold change (FC),Bacillus subtilis [27],3.6
same,fold change (FC),Bacillus subtilis [28],2.1
same,fold change (FC),Bacillus subtilis [29],5.3
same,MIC,Bacillus subtilis [30],1 µg/mL
same,MIC,Bacillus subtilis [31],0.4 µg/mL
same,fold change (FC),Bacillus subtilis [32],149
same,fold change (FC),Bacillus subtilis [33],2.1
same,MIC,Bacillus subtilis [34],8 µg/mL
same,MIC,Bacillus subtilis [35],1 µg/mL
same,MIC,Bacillus subtilis [36],0.8 µg/mL
same,MIC,Bacillus subtilis [37],0.9 µg/mL
same,fold change (FC),Bacillus subtilis [38],1336
same,MIC,Bacillus subtilis [39],0.5 µg/mL
same,MIC,Bacillus subtilis [40],0.4 µg/mL
same,MIC,Bacillus subtilis [41],0.2 µg/mL
same,MIC,Bacillus subtilis [42],0.8 µg/mL
same,MIC,Bacillus subtilis [43],0.9 µg/mL
same,MIC,Bacillus subtilis [44],0.6 µg/mL
same,fold change (FC),Bacillus subtilis [45],2
same,MIC,Bacillus subtilis [46],0.3 µg/mL
same,fold change (FC),Bacillus subtilis [47],8.9
same,fold change (FC),Bacillus subtilis [48],0.5
same,fold change (FC),Bacillus subtilis [49],1294
